HUVEC prolif 384: blocks proliferation of human endothelial cells; HUVEC proliferation, CellTiter-Glo luminescence, 72 h; active compounds read low; viability, % at 10 µM (by protocol); actives 1.1% (n = 86,000); AID 648;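 active means viability at or below 30%; inactive means viability above 30%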
Fibroblast inh: blocks proliferation of human lung fibroblasts; actives 1.1% (n = 85,000); viability, % at 10 µM; LL 47 human lung fibroblast viability, ATP luminescence; active compounds read low;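 active means viability at or below 50% in the single dose screen; inactive means viability above 50%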;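 further: compound exposure lasted 72 h before the ATP readout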
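Material: human LL 47 lung fibroblast cells; quantity: 1,150 cells/well; medium: IMEM plus 15% FBS; doses: 0.1% DMSO in all compound wells; timing: overnight attachment after seeding, then 72 h compound exposure at 37 °C; detection: CellTiter-Glo luminescence; measure: % viability of median cell-only signal; controls: cell-only wells, no compound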
Jurkat tox 60K: reduces viability or proliferation of Jurkat cells. AID 463. Jurkat E6.1 viability, ATP luminescence, 48 h. inhibition, % at 4 µM. actives 1.2% (n = 56,000);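 active means inhibition above the mean inhibition of all tested compounds plus 3 SD, cut at about 28% in these data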
H69AR inhibit: blocks growth of human H69AR lung tumor cells; H69AR lung tumor viability, ATP luminescence, 72 h; active compounds read low; viability, % at 10 µM; actives 6% (n = 85,000); AID 598;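 active means viability at or below 40%; inactive means viability above 40%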;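 further: multidrug resistant small cell line overexpressing MRP-1 efflux transporter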
Hits are given with their value; i = inactive; nt = not tested or not shown. Sampled rows, rich in hits. Any-hit rate of the full collection: about 6.6%.

SMILES	HUVEC prolif 384	Fibroblast inh	Jurkat tox 60K	H69AR inhibit
c1ccc(-c2nc(N3CCN(c4ccccc4)CC3)nc(-n3ccnc3)n2)cc1	i	i	i	i
COc1cccc(OC)c1C(=O)Nc1nc2ccc(S(C)(=O)=O)cc2s1	i	i	nt	i
CC(C)c1cc(C(F)(F)F)n2nc(C(=O)Nc3ccc4c(c3)OCO4)cc2n1	i	i	i	i
Cc1ccc2[nH]c3c(NCc4ccco4)ncnc3c2c1	i	i	36.9	i
CC(C)(C)c1ccc(C(=O)CCCSC2=C(C#N)C(c3ccco3)C3=C(CCCC3=O)N2)cc1 (centres undefined)	i	i	i	i
COc1cccc(-c2nnc(SCC(=O)Nc3ccc(OC)c(OC)c3)n2N)c1	i	i	i	i
CCOC(=O)c1cc(-c2ccco2)nc2c1c(C)nn2-c1ccccc1	i	i	i	i
O=C(c1ccco1)N1CCN(C(=O)N2c3ccccc3Sc3ccccc32)CC1	i	i	98.5	31.9
COc1cccc(NC(=O)COC(=O)c2cccnc2)c1	i	i	i	i
O=C(CSc1nnc(-c2cccs2)n1-c1cccc(Cl)c1)c1cccc2c1OCCO2	i	i	nt	i
Cc1nc(S(=O)(=O)N(C)c2ccccc2)c(C#N)c(C)c1Cl	i	39	i	4.2
NC1=NS(=O)(=O)NC1c1cccc(Cl)c1 (centres undefined)	i	i	nt	i
CCOC(=O)CSc1nc2sc3c(c2c(=O)[nH]1)CC(C)(CC)OC3 (centres undefined)	i	i	nt	i
COCCN(C(=O)CNC(=O)c1ccco1)C(C(=O)NC1CCCC1)c1cccs1 (centres undefined)	i	nt	nt	i
C(=C\c1ccccc1)/CSc1nnc(-c2ccccc2)n1Cc1ccco1	i	47.2	nt	17.9
CCOC(=O)c1[nH]c(C)c(/C(O)=C2\C(=O)C(=O)N(CCN3CCOCC3)C2c2cccs2)c1C (centres undefined)	i	i	nt	33.4
CCOC(=O)C1=C(N)n2c(s/c(=C\c3cccnc3)c2=O)=C(C(=O)OCC)C1c1cccnc1 (centres undefined)	i	i	i	i
Cc1ccc(-c2nc(NCCN3CCOCC3)c3ccccc3n2)cc1	i	i	i	i
Cc1ccc(CNC(=O)CSc2nc3n[nH]c(C)c3c(=N)n2-c2cccc(C)c2)cc1	i	i	nt	i
CCOC(=O)c1c(C)oc2c1c(C(c1ccncc1)N1CCOCC1)c(O)c1ccccc12 (centres undefined)	i	i	i	0.9
O=C(Nc1ccc(F)cc1)N(CCCN1CCOCC1)Cc1cc2cc3c(cc2[nH]c1=O)OCCO3	i	i	i	i
O=C(CN1CCOCC1)Nc1nc(-c2ccc3c(c2)CCN3S(=O)(=O)c2ccccc2)cs1	i	i	i	i
CC(C)n1nc(C(=O)Nc2nc3ccc(S(C)(=O)=O)cc3s2)c2ccccc2c1=O	i	50	i	i
CCNc1nc(C)c2cc(Br)c(=O)n(CC)c2n1	i	37.0	i	i
COc1ccc(C2=CC(c3ccc(C)cc3)n3nnnc3N2)cc1 (centres undefined)	i	i	nt	i
SMILES	HUVEC prolif 384	Fibroblast inh	Jurkat tox 60K	H69AR inhibit
COc1cccc(-c2cc(C(=O)Nc3cccnc3)no2)c1	i	i	nt	i
COc1cccc(C2C=C(c3ccc(OC)cc3OC)Nc3nnnn32)c1 (centres undefined)	i	i	41	15
Cc1cc(NC(c2ccc(Cl)cc2)c2ccc3cccnc3c2O)no1 (centres undefined)	11	8.1	nt	i
Cc1ccc(S(=O)(=O)N2CCN(C(=O)CSc3ncc(C(F)(F)F)cc3Cl)CC2)cc1	i	i	nt	6.2
CCOC(=O)CSC1=C(C#N)C(c2ccc(C)s2)CC(=O)N1 (centres undefined)	i	i	86.3	35.3
O=C(CCNc1ccc(F)cc1)c1ccco1	i	i	i	1.1
CCOC(=O)c1[nH]c(C)c(/C(O)=C2\C(=O)C(=O)N(CCN(C)C)C2c2ccc(C)o2)c1C (centres undefined)	i	i	i	19.4
O=C(Nc1cccc(-c2nc3ccccc3o2)c1)c1ccc(N2C(=O)C3C4C=CC(C4)C3C2=O)cc1 (centres undefined)	i	i	nt	39.0
COc1ccc(CNC(=O)c2cc3c(C)nc4ccccc4c3o2)c(OC)c1	i	i	60	i
CC(COc1ccccc1)N(CCCl)Cc1ccccc1 (centres undefined)	i	i	nt	1.7
N/C(=N\OC(=O)Nc1ccccc1)c1ncc(C(F)(F)F)cc1Cl	i	i	nt	i
CC(C)OP(=O)(OC(C)C)C(NC(=O)c1ccc(Br)cc1)c1ccccc1 (centres undefined)	i	i	nt	28.3
COc1ccccc1NC(=O)N(Cc1ccc2c(c1)OCO2)Cc1nc2ccccc2c(=O)[nH]1	i	i	i	9.4
O=C(CCNc1cc(Cl)cc(Cl)c1)c1ccco1	i	i	i	i
O=C(CSc1nc(-c2ccccc2)c(-c2ccccc2)[nH]1)NCCN1C(=O)CSC1=O	i	i	nt	21
Cc1cc(S(=O)(=O)Nc2ccc(N(C)C)cc2)c(C)s1	i	i	nt	i

Bioassay records: PubChem BioAssay, several laboratories
